# Data reported in article PMC4014002 (The FEBS journal, 2014).
# Changes are numbered by the printed parent chain. Values joined by “and” are separate entries in the source; they are usually repeats but may differ in a detail not shown here. Equal entries are not always repeated. Structures can show the parent of a compound that is named as a salt. Where two headings read alike, the source gives them in different places.
# Columns and labels:
# [1] = molecular target: T1, human wild-type L-FABP T94T (Homo sapiens, UniProt P07148); assay: Circular dichroism, ligand-induced secondary structure change; details: T94T 0.5 μM, 5 μM ligand, CD
# T1 sequence (P07148 1-127): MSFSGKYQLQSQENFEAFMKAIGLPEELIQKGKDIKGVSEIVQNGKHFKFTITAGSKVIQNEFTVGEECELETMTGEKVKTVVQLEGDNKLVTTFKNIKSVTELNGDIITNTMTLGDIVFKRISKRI
# Procedure, shortened: (§1)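 Recombinant delipidated L-FABP (0.5 μM, by amino acid analysis) in 10 mM potassium phosphate pH 7.4. Ligand added to 5 μM from a 500 μM ethanol stock, giving 1% ethanol final. Stirred 10 min at 25 °C, then scanned 185–250 nm. Ten scans were averaged, buffer/ligand/ethanol background subtracted and smoothed. Secondary structure was analysed by CONTIN against the SDP48 reference set, and % change was taken relative to protein alone.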
# [2] = molecular target: T2, human L-FABP T94A variant (Homo sapiens, UniProt P07148, T94A); assay: as above; details: T94A 0.5 μM, 5 μM ligand, CD
# T2 sequence (P07148 1-127 T94A): T1 sequence (P07148 1-127) with T94A
# Procedure, shortened: as §1
# rat L-FABP [3] = molecular target: T3, rat L-FABP (Rattus norvegicus, UniProt P02692); assay: as above; details: rat L-FABP 0.5 μM, 5 μM ligand, CD
# T3 sequence (P02692 1-127): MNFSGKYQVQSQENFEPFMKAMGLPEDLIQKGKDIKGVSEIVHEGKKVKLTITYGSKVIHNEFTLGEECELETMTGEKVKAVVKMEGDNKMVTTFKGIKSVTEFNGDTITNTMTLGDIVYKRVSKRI
# Procedure, shortened: as §1
# human L-FABP = human L-FABP bound one ANS; cited from earlier work
# rat L-FABP [4] = molecular target: T3, rat L-FABP; assay: ANS binding to L-FABP
# [5] = molecular target: T2, human L-FABP T94A variant; assay: ANS binding to L-FABP
# [6] = molecular target: T1, human wild-type L-FABP T94T; assay: ANS binding to L-FABP
# [7] = molecular target: T1, human wild-type L-FABP T94T; assay: ANS displacement assay; type: binding
# rat L-FABP [8] = molecular target: T3, rat L-FABP; assay: ANS displacement assay; type: binding
# Procedure, shortened: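 Recombinant rat L-FABP (500nM, quantified by amino acid analysis) incubated 10 min with ANS (35μM) at pH 7.4, then titrated with small ligand aliquots. ANS emission scanned 410–600nm (380nm excitation). % ANS fluorescence remaining plotted vs ligand concentration gives EC50.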
# [9] = molecular target: T2, human L-FABP T94A variant; assay: ANS displacement assay; type: binding
# [10] = test system: L-FABP T94A variant human subjects; details: cited from earlier work
# T94T and T94A = details: cited from earlier work
# [11] = read-out: ANS Displacement – Ki, T94T 500nM, ANS 35μM, ND: no displacement
# [12] = read-out: ANS Displacement – Ki, T94A 500nM, ANS 35μM, ND: no displacement
# [13] = read-out: ANS Displacement – Ki, rat L-FABP 500nM, ANS 35μM, ND: no displacement
structure (smiles),measurement,setting,value
"CCCCCCCC/C=C\CCCCCCCC(=O)OC(CO)CO [2-OMG, 2-oleoyl glycerol]",change in secondary structure (L-FABP/ligand – L-FABP only),[1],no or only small changes
same,change in secondary structure (L-FABP/ligand – L-FABP only),[2],no or only small changes
same,change in secondary structure (L-FABP/ligand – L-FABP only),rat L-FABP [3],no or only small changes
"O=S(=O)(O)c1cccc2cccc(Nc3ccccc3)c12 [ANS, 1-anilinonaphthalene-8-sulfonic acid]",Kd,human L-FABP,2000 nM
same,Kd,rat L-FABP [4],2500 ± 200 nM
same,Fluorescence emission Maximum,rat L-FABP [4]; ANS bound to rat L-FABP,477 nm
same,Bmax,"rat L-FABP [4]; forward titration, 500nM rat L-FABP",1.4 and 1.42 ± 0.01
same,A.U./nM when fully bound (ANS fluorescence intensity/nM),"rat L-FABP [4]; reverse titration, ANS 100nM, rat L-FABP",0.8 A.U./nM and 0.78 ± 0.02 A.U./nM
same,Kd,[5],2400 ± 100 nM
same,Fluorescence emission Maximum,[5]; ANS bound to T94A,480 nm
same,A.U./nM when fully bound (ANS fluorescence intensity/nM),"[5]; reverse titration, ANS 100nM, T94A",1.0 A.U./nM and 0.98 ± 0.04 A.U./nM
same,Kd,[6],2300 ± 100 nM
same,Fluorescence emission Maximum,[6]; ANS bound to T94T,480 nm
same,A.U./nM when fully bound (ANS fluorescence intensity/nM),"[6]; reverse titration, ANS 100nM, T94T",1.0 A.U./nM and 1.03 ± 0.01 A.U./nM
"CCCCC/C=C\C/C=C\C/C=C\C/C=C\CCCC(=O)O [Arachidonic acid, arachidonic acid]",change in secondary structure (L-FABP/ligand – L-FABP only),[2],< 8%
same,Ki,[7],113 ± 6 nM
same,Ki,rat L-FABP [8],110 ± 6 nM
same,Ki,[9],108 ± 6 nM
"CC/C=C\C/C=C\C/C=C\C/C=C\C/C=C\C/C=C\CCC(=O)O [Docosahexaenoic acid, cis-4,7,10,13,16,19-docosahexaenoic acid]",Ki,[7],72 ± 5 nM
same,Ki,rat L-FABP [8],81 ± 15 nM
same,Ki,[9],65 ± 9 nM
"CCC=CCC=CCC=CCC=CC/C=C\CCCC(=O)O [Eicosapentaenoic acid, cis-5,8,11,14,17-eicosapentaenoic acid]",Ki,[7],200 ± 30 nM
same,Ki,rat L-FABP [8],240 ± 30 nM
same,Ki,[9],190 ± 10 nM
"CCCCCCCC/C=C\CCCCCCCC(=O)OC[C@@H](O)COP(=O)(O)O [LPA, Oleoyl-L-α-lysophosphatidic acid sodium salt]",Ki,[7]; [11],52 ± 7 nM
same,Ki,[9]; [12],36 ± 4 nM
"CCCCC/C=C\C/C=C\CCCCCCCC(=O)O [Linoleic acid, linoleic acid]",Ki,[7],113 ± 5 nM
same,Ki,rat L-FABP [8],81 ± 5 nM
same,Ki,[9],132 ± 3 nM
"CCCCCCCC/C=C\CCCCCCCC(=O)O [Oleic acid, oleic acid]",Ki,rat L-FABP [8],43 ± 2 nM
"CCCCCCCC/C=C\CCCCCCCC(=O)SCCNC(=O)CCNC(=O)[C@H](O)C(C)(C)COP(=O)(O)OP(=O)(O)OC[C@H]1O[C@@H](n2cnc3c(N)ncnc32)[C@H](O)[C@@H]1OP(=O)(O)O [Oleoyl CoA, Oleoyl Coenzyme A]",Ki,[7]; [11],1110 ± 40 nM
same,Ki,rat L-FABP [8]; [13],2410 ± 120 nM
same,Ki,[9]; [12],1030 ± 20 nM
"CCCCCCCC/C=C\CCCCCCCC(=O)O[C@@H](CO)COC(=O)CCCCCCCCCCCCCCC [PODG, 1-palmitoyl-2-oleoyl-sn-glycerol]",change in secondary structure (L-FABP/ligand – L-FABP only),[1],no or only small changes
same,change in secondary structure (L-FABP/ligand – L-FABP only),[2],no or only small changes
same,change in secondary structure (L-FABP/ligand – L-FABP only),rat L-FABP [3],no or only small changes
"CCCCCCCC/C=C\CCCCCCCC(=O)O[C@H](COC(=O)CCCCCCCCCCCCCCC)COP(=O)(O)O [POPA, 1-palmitoyl-2-Oleoyl-sn-Glycero-3-Phosphate monosodium salt]",Ki,[7]; [11],2800 ± 300 nM
same,Ki,rat L-FABP [8]; [13],9100 ± 800 nM
same,Ki,[9]; [12],2800 ± 200 nM
"CCCCCCCCCCCCCCCC(=O)O [Palmitic acid, palmitic acid]",Ki,[7],38 ± 1 nM
same,Ki,rat L-FABP [8],48 ± 1 nM
same,Ki,[9],43 ± 1 nM
CCCCCCCCCCCCCCCCCC(=O)O [Stearic acid],Ki,[7],29 ± 2 nM
same,Ki,rat L-FABP [8],37 ± 4 nM
same,Ki,[9],28 ± 1 nM
CC(C)OC(=O)C(C)(C)Oc1ccc(C(=O)c2ccc(Cl)cc2)cc1 [fenofibrate],lowering of elevated plasma triglyceride to basal levels,[10],less effective in lowering elevated plasma triglyceride to basal levels
CC(C)(Oc1ccc(C(=O)c2ccc(Cl)cc2)cc1)C(=O)O [fenofibric acid],"Ki, T94T compared with T94A",T94T and T94A,same (or similar) Ki
CC(C)CCC[C@@H](C)CCC[C@@H](C)CCCC(C)CC(=O)O (stereo partly drawn) [phytanic acid],"Ki, T94T compared with T94A",T94T and T94A,same (or similar) Ki
